The source made the active and inactive calls. The rule behind the calls is not given here. *1 amine or outer side, *2 acyl side, *3 side chain or, on linkers, in order; H or OH if unused. Where a SMILES comes first, the peptide text is derived from it. Bridges are numbered along the chain shown (N, C = ends). [ ]: non-standard residue; d: D form. hTyr = N[C@@H](CCc1ccc(O)cc1)C(=O)O; aIle = CC[C@@H](C)[C@H](N)C(=O)O; NMeA = CN[C@@H](C)C(=O)O; CO = O=C([*:1])[*:2]
Assays:
[1] = biological target: T1, M-phase inducer phosphatase 2 (Homo sapiens) (UniProt P30305); assay: Inhibition of human dual specificity protein phosphatase Cdc25B expressed in Escherichia coli BL21 (DE3) at 100 ug/mL
T1 sequence (whole entry): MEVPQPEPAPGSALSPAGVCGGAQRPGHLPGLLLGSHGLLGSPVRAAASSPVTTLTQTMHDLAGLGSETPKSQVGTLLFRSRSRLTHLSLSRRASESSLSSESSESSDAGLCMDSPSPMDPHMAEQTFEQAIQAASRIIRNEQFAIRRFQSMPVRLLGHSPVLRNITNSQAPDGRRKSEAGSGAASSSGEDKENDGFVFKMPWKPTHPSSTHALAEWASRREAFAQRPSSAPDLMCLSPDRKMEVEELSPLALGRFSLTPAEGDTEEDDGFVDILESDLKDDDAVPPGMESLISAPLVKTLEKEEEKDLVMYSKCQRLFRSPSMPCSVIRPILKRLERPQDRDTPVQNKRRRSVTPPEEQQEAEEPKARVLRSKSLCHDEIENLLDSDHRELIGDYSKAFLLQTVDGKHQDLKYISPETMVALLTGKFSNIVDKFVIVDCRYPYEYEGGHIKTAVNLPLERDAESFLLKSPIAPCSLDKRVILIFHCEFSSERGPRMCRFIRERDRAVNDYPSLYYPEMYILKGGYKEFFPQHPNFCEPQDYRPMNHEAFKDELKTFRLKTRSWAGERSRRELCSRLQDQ
Outline: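 The catalytic subunit was expressed from pET21b and purified. Substrate was 200 µM 3-O-methylfluorescein phosphate in 100 mM Tris-HCl, 40 mM NaCl, 1 mM dithiothreitol, 20% glycerol, pH 8.2, at 37 °C for 20 min. Reactions were stopped with 6 M guanidine-HCl/1 M MES, pH 5.5, and the absorbance increase at 477 nm was read. The control received MeOH.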

Oryctolagus cuniculus = organism: Oryctolagus cuniculus; assay: Inhibition of rabbit skeletal muscle PP1 at 100 ug/mL by liquid scintillation counter
Outline: (§1)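 Enzyme at 0.05 unit/50 µL was incubated with 32P-labelled myelin basic protein, which had been phosphorylated using cAMP-dependent kinase catalytic subunit and γ-[32P]ATP. Reactions ran at 30 °C for 10 min in duplicate and were stopped with 20% trichloroacetic acid on ice. Released 32Pi in the supernatant was counted by liquid scintillation. The control received MeOH.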

[2] = Inhibition of PTP-S2 expressed in Escherichia coli JM109 at 100 ug/mL
[3] = biological target: Dual specificity protein phosphatase 3 (Homo sapiens) (UniProt P51452); assay: Inhibition of human dual specificity protein phosphatase VHR expressed in Escherichia coli JM109 at 100 ug/mL
Homo sapiens = organism: Homo sapiens; assay: Inhibition of human red blood cells PP2A at 100 ug/mL by liquid scintillation counter; outline: as §1
[4] = Inhibition of rabbit skeletal muscle PP1; set-up: species or system Oryctolagus cuniculus; outline: as §1
[5] = Inhibition of human red blood cell PP2A; outline: as §1

Dual specificity protein phosphatase 3 (Homo sapiens), sequence (P51452 whole entry, looked up): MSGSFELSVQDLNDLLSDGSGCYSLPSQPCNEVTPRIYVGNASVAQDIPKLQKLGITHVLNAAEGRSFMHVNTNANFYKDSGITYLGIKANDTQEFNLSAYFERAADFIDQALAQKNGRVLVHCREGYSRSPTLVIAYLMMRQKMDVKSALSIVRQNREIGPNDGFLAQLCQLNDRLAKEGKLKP

Row | Activity [1] | inhibition (Oryctolagus cuniculus) | Activity [2] | Activity [3] | inhibition (Homo sapiens) | IC50 [4] | IC50 [5] | SMILES
1 | inactive | 38.1% | inactive | inactive | 41.5% |  |  | CC[C@H](C)[C@@H]1NC(=O)[C@H](NC(=O)N[C@@H](CCCNC(=N)N)C(=O)O)CCCCNC(=O)[C@H](Cc2ccccc2)NC(=O)[C@H](C)N(C)C(=O)[C@H](CCc2ccc(O)cc2)NC1=O ({Arg-CO}-[dK]I[hTyr][NMeA]F; lactam 1-C)
2 | inactive | 43.3% | inactive | inactive | 62.8% |  |  | CSCC[C@@H]1NC(=O)[C@H](NC(=O)N[C@@H](CCCNC(=N)N)C(=O)O)CCCCNC(=O)[C@H](Cc2ccccc2)NC(=O)[C@H](C)N(C)C(=O)[C@H](CCc2ccc(O)cc2)NC1=O ({Arg-CO}-[dK]M[hTyr][NMeA]F; lactam 1-C)
3 | inactive | 11.2% | inactive | inactive | 9.6% |  |  | CC[C@@H](C)[C@@H]1NC(=O)[C@H](NC(=O)N[C@@H](Cc2ccc(O)cc2)C(=O)O)CCCCNC(=O)[C@H](Cc2ccccc2)NC(=O)[C@H](C)N(C)C(=O)[C@H](CCc2ccc(O)cc2)NC1=O ({Tyr-CO}-[dK][aIle][hTyr][NMeA]F; lactam 1-C)
4 | inactive | 97.3% | inactive | inactive | 98.4% | 900 nM | 1330 nM | CC[C@H](C)[C@@H]1NC(=O)[C@H](NC(=O)N[C@@H](CCCNC(=N)N)C(=O)O)CCCCNC(=O)[C@H](Cc2ccccc2)NC(=O)[C@H](CCc2ccc(O)cc2)N(C)C(=O)[C@H](CCc2ccc(O)cc2)NC1=O [OSCILLAMIDE C]

Reference: ChEMBL document CHEMBL1155746, “Isolation of new protein phosphatase inhibitors from two cyanobacteria species, Planktothrix spp” (J Nat Prod, 2001)
